Assay results pooled from the literature.
Target: Protein kinase C epsilon type (PRKCE, Homo sapiens, UniProt Q02156)

Structure (SMILES)	test	setting	measurement	value
Cc1ccc(C(=O)NCc2ccsc2)cc1C#Cc1cn(C(C)C)c2ncnc(N)c12	enzyme activity, inhibitor	1 µM	activity vs control	104%
CCCS(=O)(=O)Nc1ccc(F)c(C(=O)c2c[nH]c3ncc(-c4ccc(Cl)cc4)cc23)c1F	enzyme activity, inhibitor	1 µM	inhibition	< 10%
O=C1NC(=O)c2cc(Nc3ccc(F)cc3)c(Nc3ccc(F)cc3)cc21	cell-free assay	0.5 µM	remaining signal	97.8%
Cc1nc(Cc2cccc(C(F)(F)F)c2)sc1-c1ccc(C(N)=O)nc1	cell-free assay, competition with immobilised ligand	1 µM	remaining binding	100%
O=C(Nc1cnn(-c2csc(C(=O)NC3COC3)c2)c1)Nc1ccccc1Cl	enzyme activity, inhibitor	5 µM	remaining activity	102%
Cc1ccc(-n2nc(C(C)(C)C)cc2NC(=O)Nc2ccc(OCCN3CCOCC3)c3ccccc23)cc1	enzyme activity, inhibitor	10 µM	inhibition	16%
CC(C)(C)c1nc2c(s1)c1nc(N)ncc1c1ccc(NS(=O)(=O)c3c(F)cccc3F)c(F)c12	enzyme activity, inhibitor, radiometric	1 µM	remaining activity	133%
CN(C)c1ncnc(-c2ccc3nc(Nc4cc(CN5CCN(C(=O)CC(F)(F)F)CC5)ccn4)[nH]c3c2)c1Cl	cell-free assay, competition with immobilised ligand	1 µM	remaining binding	100%
Cn1cncc1C1=CN(c2ncnc3[nH]cnc23)CCS1	enzyme activity, inhibitor, radiometric	50 nM	inhibition	25.8%
CS(=O)(=O)Nc1cccc(-c2csc(NC(=O)CSc3nc4nccnc4c(=O)n3CCc3ccccc3)n2)c1	enzyme activity, inhibitor	10 µM	inhibition	-9%
Nc1c(C(=O)NCc2ccc(C(=O)NCCCC3CCCCC3)cc2)cnn1-c1ccccc1	cell-free assay, competition with immobilised ligand	0.1 µM	remaining binding	100%
O=C(Nc1nccs1)C(c1cc(F)ccc1O)N1Cc2ccccc2C1=O (centres unmarked)	enzyme activity, inhibitor	1 µM	inhibition	14%
Cc1ccc(Nc2nccc(N(C)c3ccc4c(C)n(C)nc4c3)n2)cc1S(N)(=O)=O	enzyme activity, inhibitor	10 µM	inhibition	12%
CCCCN(CCCC)C(=O)CN1C[C@@H](c2cc(OC)c3c(c2)OCO3)[C@H](C(=O)O)[C@H]1CC(C)(C)CCC	cell-free assay, competition with immobilised ligand	1 µM	remaining binding	100%
COc1cc2ncnc(Nc3ccc(Oc4ccccc4)c(C)c3C)c2cc1OC	enzyme activity, inhibitor	1 µM	inhibition	-5%
COc1cc(Cl)c(C(=O)N[C@@H](CN[C@H]2CC[C@@H](N)CC2)Cc2ccc(C#N)cc2)cc1-c1ccc(CN[C@H](C)c2ccc(C)cc2)o1	enzyme activity, inhibitor	1 µM	remaining activity	85%
CCCOc1ccc(OC)c(F)c1C(=O)c1ccc(C(=O)N[C@@H]2CNC[C@H]2NC(=O)c2ccc3[nH]ncc3c2)cc1	enzyme activity, inhibitor	10 µM	remaining activity	67%
O=C(Nc1cccnn1)N1CC(C/C=C/c2cncc(Oc3ccc(C(F)(F)F)cn3)n2)C1	cell-free assay, competition with immobilised ligand	1 µM	remaining binding	100%
O=C1Nc2ccc(Cl)cc2C1=Cc1cc(Cl)c(O)c(Cl)c1	cell-free assay	0.5 µM	remaining signal	100%
C=CC(=O)Nc1cc(Nc2nccc(Nc3cc(Cl)c(F)cc3C(C)(C)O)n2)c(OC)cc1N1CC[C@@H](N(C)C)C1	enzyme activity, inhibitor	1 µM	inhibition	2%
CNC(=O)Nc1ccc2c(c1)CC[C@@]21OC(=O)N(CC(=O)N(Cc2ccc(F)cc2)[C@@H](C)C(F)(F)F)C1=O	cell-free assay, competition with immobilised ligand	1 µM	remaining binding	22%
CN(C)C[C@H]1CCn2c(c(C3=C(c4cn(C)c5ccccc45)C(=O)NC3=O)c3ccccc32)C1	cell-free assay	0.5 µM	remaining signal	2.73%
COc1ccc2c(c1)O[C@H](c1ccc(OC)c(OC)c1)C[C@@H]2NC(=O)C1(c2ccc3c(c2)OC(F)(F)O3)CC1	cell-free assay, competition with immobilised ligand	1 µM	remaining binding	90%
COc1ccc(COc2ccc(Cc3cnc(N)nc3N)cc2OC)cc1	cell-free assay	0.5 µM	remaining signal	95.7%
Cc1nc(N2CC[C@@H](O)C2)ncc1-c1cc(C(F)(F)F)cc2[nH]ncc12	cell-free assay, competition with immobilised ligand	1 µM	remaining binding	88%
Cc1cc(NC(=O)c2cccc3cc(-c4cccc5[nH]nc(N)c45)ccc23)ccc1F	enzyme activity, inhibitor	0.1 µM	activity vs control	84%
